Reference: ChEMBL document CHEMBL4270554, “Discovery of the cancer cell selective dual acting anti-cancer agent (Z)-2-(1H-indol-3-yl)-3-(isoquinolin-5-yl)acrylonitrile (A131)” (Eur J Med Chem, 2018)

What was measured:
HeLa [1] = experiment: Potency index, ratio of autophagy induction of test compound to chloroquine in human HeLa cells; assay type: functional
hTERT-BJ = experiment: Inhibition of mitotic progression in human hTERT-BJ cells transformed with hTert, small t, shRNAs against p53 and pRb and H-RasV12-ER assessed as increase in phosphorylated histone H3 (Ser10) level at 5 uM after 24 hrs by immunoblot analysis relative to control; assay type: functional
Procedure, shortened: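 Fully transformed BJ fibroblasts (hTert, small t, shRNAs to p53 and pRb, H-RasV12-ER) treated 24 h at 5 μM. Immunoblot protocol as for HeLa. pH3 (Ser10) band intensity expressed as fold of DMSO control; under 2-fold counted as insignificant.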

BJ [2] = experiment: Cell cycle arrest in human BJ cells assessed as accumulation at sub-G1 phase at 5 uM after 48 hrs; assay type: cell-based
Procedure, shortened: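 Isogenic normal and fully transformed BJ fibroblasts (hTert, small t, shRNAs to p53 and pRb, H-RasV12-ER) exposed to 5 μM for 48 h. Percentage of cells in sub-G1 phase determined as a cell death measure.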

[3] = Antiproliferative activity against human BJ cells after 72 hrs by MTT assay; assay type: cell-based
Procedure, shortened: (§1)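 Cells cultured at 37 °C, 5% CO₂ in medium with 10% FBS and penicillin/streptomycin, used within 12-20 passages. Seeded at 2.5×10^3 cells/well for 24 h, then compound added from DMSO stocks at 200-fold final concentration (final DMSO 0.5% v/v). After 72 h, 0.5 mg/mL MTT for 3 h, formazan dissolved in DMSO, A570 read. IC50 from sigmoidal fit; three independent determinations.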

[4] = Antiproliferative activity against human hTERT-RPE1 cells after 72 hrs by MTT assay; assay type: cell-based, TERT-RPE1; procedure, shortened: as §1
[5] = Antiproliferative activity against human WI38 cells after 72 hrs by MTT assay; assay type: cell-based; conditions: WI-38 cells; procedure, shortened: as §1
AZ-521 cell line = experiment: Antiproliferative activity against human AZ-521 cells after 72 hrs by MTT assay; assay type: functional; conditions: AZ-521, 72 h; procedure, shortened: as §1
[6] = Antiproliferative activity against human SNU216 cells after 72 hrs by MTT assay; assay type: functional; conditions: SNU-216, 72 h; procedure, shortened: as §1
MKN-45 = experiment: Antiproliferative activity against human MKN45 cells after 72 hrs by MTT assay; assay type: functional; conditions: MKN-45, 72 h; procedure, shortened: as §1
IM95 = experiment: Antiproliferative activity against human IM95 cells after 72 hrs by MTT assay; assay type: functional; conditions: IM95, 72 h; procedure, shortened: as §1
HCT-15 [7] = experiment: Antiproliferative activity against human HCT15 cells after 72 hrs by MTT assay; assay type: functional; conditions: HCT-15, 72 h; procedure, shortened: as §1
HCT-116 = experiment: Antiproliferative activity against human HCT116 cells after 72 hrs by MTT assay; assay type: functional; conditions: HCT-116, 72 h; procedure, shortened: as §1
MCF7 = experiment: Antiproliferative activity against human MCF7 cells after 72 hrs by MTT assay; assay type: functional; conditions: MCF7, 72 h; procedure, shortened: as §1
[8] = Selectivity index, ratio of IC50 for human BJ cells to IC50 for human BJ cells transformed with hTert, small t, shRNAs against p53 and pRb and H-RasV12-ER; assay type: functional
Procedure, shortened: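 Normal BJ fibroblasts and transformed BJ fibroblasts were grown at 37 °C in 5% CO₂ with 10% FBS, seeded at 2.5×10^3 cells/well for 24 h, then treated for 72 h at 0.5% v/v final DMSO. MTT at 0.5 mg/mL was added for 3 h, formazan was dissolved in DMSO and absorbance read at 570 nm. IC50 came from sigmoidal fits of three independent determinations. The index is normal-cell IC50 over transformed-cell IC50.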

TAMH = experiment: Antiproliferative activity against mouse TAMH cells at 50 uM after 72 hrs by MTT assay; assay type: cell-based
SNU-16 = experiment: Antiproliferative activity against human SNU16 cells after 72 hrs by MTT assay; assay type: functional; conditions: SNU-16, 72 h; procedure, shortened: as §1
Salmonella typhimurium [9] = experiment: Genotoxicity in Salmonella typhimurium TA98 after 48 hrs in presence of S9 fraction by Ames test; assay type: toxicity, organism-based; conditions: salmonella enterica subsp. enterica serovar typhimurium, s9, 48 h
Salmonella typhimurium [10] = experiment: Genotoxicity in Salmonella typhimurium TA100 after 48 hrs in presence of S9 mix by Ames test; assay type: toxicity, organism-based; conditions: salmonella enterica subsp. enterica serovar typhimurium
BJ [11] = experiment: Antiproliferative activity against human BJ cells assessed as reduction in cell viability at 5 uM incubated for 2 days followed by compound washout measured after 11 days by cell counting method; assay type: cell-based; conditions: 48 h
Procedure, shortened: (§2)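 Normal BJ fibroblasts synchronized in G1 by 2-day serum starvation (0.1% FBS), released into 10% FBS medium and exposed to 5 μM for 2, 4 or 11 days. After 2 or 4 days drug removed and growth continued in fresh medium up to 11 days. Total cell numbers by automated counter; mean ± S.D., n>6.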

BJ [12] = experiment: Antiproliferative activity against human BJ cells assessed as reduction in cell viability at 5 uM incubated for 4 days followed by compound washout measured after 11 days by cell counting method; assay type: cell-based; conditions: 96 h; procedure, shortened: as §2
[13] = Half life in pooled female rat liver microsomes at 3 uM preincubated for 5 mins followed by NADPH addition measured after 45 mins by LC-MS/MS method; assay type: ADME, microsome
Procedure, shortened: (§3)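 Pooled female or male rat liver microsomes (0.3 mg protein/mL) with 3 μM substrate in 0.1 M phosphate buffer pH 7.4, pre-incubated 5 min at 37 °C, started with 1 mM NADPH. Samples at 0-45 min quenched in cold acetonitrile with internal standard, analysed by LC-MS/MS. Triplicates; midazolam positive control, no-NADPH negative control.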

[14] = Half life in pooled male rat liver microsomes at 3 uM preincubated for 5 mins followed by NADPH addition measured after 45 mins by LC-MS/MS method; assay type: ADME, microsome; procedure, shortened: as §3
HCT-15 [15] = experiment: Antitumor activity against human HCT15 cells xenografted in BALB/c athymic nu/nu mouse assessed as tumor growth inhibition at 20 mg/kg, ip bid administered 12 days relative to control; assay type: functional; conditions: HCT-15, ip, 288 h, read-out: TGI
Procedure, shortened: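 Female BALB/c nu/nu mice (5-7 weeks) given 5×10^6 HCT15 cells subcutaneously in flank. At 100–300 mm³, randomized into groups of 6. Dosed IP twice daily for 12 days at 20 mg/kg in 10% DMSO, 50% PEG400, deionized water pH 5.0, vs vehicle. Tumor volumes tracked; mean ± SEM, two-way ANOVA vs vehicle.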

HeLa [16] = experiment: Induction of autophagy in human HeLa cells assessed as increase in LC3-2 to LC3-1 ratio at 5 uM after 6 hrs by immunoblot analysis relative to control; assay type: functional
Procedure, shortened: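 HeLa cells were exposed for 6 h to the compound at 0.625, 1.25, 2.5, 5 or 10 µM, or to DMSO. Cells were lysed in 1% Triton buffer (pH 8.0) with protease and phosphatase inhibitors. Lysates were resolved by 14% SDS-PAGE and immunoblotted for LC3, with β-actin probed. The LC3-II/LC3-I band-intensity ratio was expressed relative to the DMSO control.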

SMILES: N#C/C(=C\c1cccc2cnccc12)c1c[nH]c2ccccc12
- Ratio (HeLa [1]): 4 - 10
- fold change (FC) (hTERT-BJ): 7.3
- Activity (BJ [2]): Non-Toxic
- GI50 at 72 h [3]: 8100 nM
- GI50 at 72 h [4]: 5200 nM
- GI50 at 72 h [5]: 3400 nM
- GI50 (AZ-521 cell line): 2400 nM
- GI50 [6]: 1900 nM
- GI50 (MKN-45): 1000 nM
- GI50 (IM95): 1000 nM
- GI50 (HCT-15 [7]): 500 nM
- GI50 (HCT-116): 1800 nM
- GI50 (MCF7): 1200 nM
- Ratio IC50 [8]: 8.5
- Activity (TAMH): 57.3%
- GI50 (SNU-16): 1000 nM
- Activity (Salmonella typhimurium [9]): Non-Toxic
- Activity (Salmonella typhimurium [10]): Non-Toxic
- Activity (BJ [11]): Non-Toxic
- Activity (BJ [12]): Non-Toxic
- half-life at 3 µM [13]: 40.2 min
- half-life at 3 µM [14]: 7.7 min
- inhibition in vivo at 20 mg/kg (HCT-15 [15]): 74%
- fold change (FC) (HeLa [16]): 4.3
